Our source for the CD50 and MIC values is ChEMBL document CHEMBL1122773 (1984).

As a reminder, the MIC is the least concentration at which growth counts as inhibited.

Type in all cases: functional
Experiment [1] deals with Mus musculus. Put plainly: In vivo antibacterial activity against Pasteurella multocida (UC no 264) infected mice after sc administration. The method in brief:
(§1)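 Fresh drug solutions were given subcutaneously (0.2 mL) or by oral intubation (0.5 mL), per line. Dosing was immediately after infection, then daily for 4 consecutive days, with 3 further days of observation. CD50 was calculated by Spearman-Karber.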

Experiment [2] deals with Mus musculus. Put plainly: In vivo antibacterial activity against Staphylococcus aureus (UC no 76) infected mice after sc administration. The method in brief: as §1
Experiment [3] concerns Mus musculus. The experiment in a line: In vivo antibacterial activity against Staphylococcus aureus(UC 76) infected mice after oral administration. The method in brief:
as §1

Experiment [4] relates to Mus musculus. Put plainly: In vivo antibacterial activity against Streptococcus pneumoniae […](UC 3213) infected mice after sc administration. In a few lines:
as §1

For experiment [5], the system named is Mus musculus. The experiment in a line: (§2) In vivo antibacterial activity against Pasteurella multocida(UC 264) infected mice after oral administration. In a few lines:
as §1

Experiment [6] relates to Mus musculus. Put plainly: In vivo antibacterial activity against Streptococcus pneumoniae I (UC 41) infected mice after sc administration. The method in brief:
as §1

The test system of a further experiment is Actinomyces naeslundii. Put plainly: In vitro antibacterial activity against the anaerobic Actinomyces naeslundii (Strain UC no.5920).
The subject of experiment [7] is Bacteroides fragilis. Put plainly: In vitro antibacterial activity against the anaerobic Bacteroides fragilis (Strain UC no.6864). In a few lines:
(§3)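 Agar dilution with serial twofold drug dilutions in Schaedler broth mixed into molten Wilkens-Chalgren agar. Strains grown 48 h on Schaedler agar, suspended to 0.5 McFarland, and 0.001 mL spotted by replicator. All steps done anaerobically. Incubation 48 h at 37 °C. MIC is the least drug inhibiting growth; a faint film or fewer than three colonies scored negative.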

Experiment [8] has as its system Bacteroides fragilis. The experiment in a line: In vitro antibacterial activity against the anaerobic Bacteroides fragilis (Strain UC no.6428).
In a further experiment the test system is Clostridioides difficile. The experiment in a line: In vitro antibacterial activity against the anaerobic Clostridium difficile (Strain UC no.6834). The method in brief:
as §3

The test system of experiment [9] is Paraclostridium bifermentans. The experiment in a line: In vitro antibacterial activity against the anaerobic Clostridium bifermentans (Strain UC no.6507). The method in brief:
as §3

Experiment [10] relates to Paeniclostridium sordellii. The experiment in a line: In vitro antibacterial activity against the anaerobic Clostridium sordellii (Strain UC no.6505). Conditions: Paraclostridium sordellii. In a few lines: as §3
The next experiment relates to Fusobacterium nucleatum. The experiment in a line: In vitro antibacterial activity against the anaerobic Fusobacterium nucleatum (Strain UC no.6516). In a few lines:
as §3

Another experiment concerns Klebsiella pneumoniae. The experiment in a line: In vivo antibacterial activity against Klebsiella pneumoniae(UC no 58) infected mice after sc administration. In a few lines: as §1
The test system of a further experiment is Pasteurella multocida. Described as §2. In a few lines:
as §1

In the next experiment the test system is Plasmodium berghei. Put plainly: In vivo activity against Plasmodium berghei in mice (Mus musculus) after subcutaneous dose (95% confidence interval).
Experiment [11] relates to Peptoniphilus asaccharolyticus. Put plainly: In vitro antibacterial activity against the anaerobic Peptococcus asaccharolyticus (Strain UC no.6214). The method in brief: as §3
A further experiment has as its system Finegoldia magna. The experiment in a line: In vitro antibacterial activity against the anaerobic Peptococcus magnus(Strain UC no.6258). In a few lines:
as §3

In a further experiment the test system is Streptococcus pneumoniae. Put plainly: In vivo antibacterial activity against Streptococcus pneumoniae I(UC 41) infected mice after oral administration (value in parenthesis is 95% confidence interval). The method in brief: as §1
In experiment [12] the test system is Staphylococcus epidermidis. The experiment in a line: In vitro antibacterial activity against the aerobic Staphylococcus epidermidis (Strain UC no.3389). In a few lines:
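Broth microdilution in brain/heart infusion broth with twofold drug dilutions. Inoculum was a standardized suspension giving 10⁵ viable cells/mL final. Plates were incubated 20 h at 37 °C. MIC (mcg/mL) = lowest concentration with no visible growth.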

Experiment [13] concerns Bacteroides fragilis. The experiment in a line: In vivo antibacterial activity against Bacteroides fragilis(UC no 6428) infected mice after sc administration.
For the next experiment, the system named is Streptococcus pyogenes. The experiment in a line: In vivo antibacterial activity against Streptococcus pyogenes(UC 152) infected mice after oral administration (value in parenthesis is 95% confidence interval). The method in brief: as §1

In brackets after ≈: the same amount, converted by molar mass.

On to `CCC[C@@H]1C[C@@H](C(=O)N[C@@H]([C@H]2O[C@H](SC)[C@H](O)[C@@H](O)[C@H]2O)[C@H](C)Cl)N(C)C1` [CLINDAMYCIN], for which the CD50 in the experiment on Mus musculus [1] was above 160 mg/kg; in the experiment with Mus musculus [2], 5.7 mg/kg; with Mus musculus [3], 12.3 mg/kg; in the experiment on Mus musculus [4], 20 mg/kg; with Mus musculus [5], above 400 mg/kg; in the experiment with Mus musculus [6], 40 mg/kg.

In the case of `CC[C@@H]1CCN[C@H](C(=O)N[C@@H]([C@H]2O[C@H](SC)[C@H](O)[C@@H](O)[C@H]2O)[C@H](C)Cl)C1` [PIRLIMYCIN], the MIC is 0.25 µg/mL (≈ 0.608 µM) in the experiment on Actinomyces naeslundii; 2 µg/mL (≈ 4.87 µM) in the experiment on Bacteroides fragilis [7]; 0.25 µg/mL (≈ 0.608 µM) with Bacteroides fragilis [8]; 3.9 µg/mL (≈ 9.49 µM) against Clostridioides difficile; 0.06 µg/mL (≈ 0.146 µM) in experiment [9]; 0.5 µg/mL (≈ 1.22 µM) in [10]. Besides, the MIC against Fusobacterium nucleatum was determined as 0.12 µg/mL (≈ 0.292 µM); in experiment [11], 0.25 µg/mL (≈ 0.608 µM); against Finegoldia magna it was 0.06 µg/mL (≈ 0.146 µM); in [12], 0.2 µg/mL (≈ 0.487 µM). In addition, the CD50 in the experiment with Klebsiella pneumoniae is above 320 mg/kg; with Pasteurella multocida, 400 mg/kg; with Plasmodium berghei, 16 mg/kg; with Streptococcus pneumoniae it was 20.3 mg/kg; with Bacteroides fragilis [13] it was below 6.25 mg/kg; with Streptococcus pyogenes, 2.9 mg/kg.
